# Measured values reported in ChEMBL document CHEMBL1138245, “Discovery of N1-(6-chloroimidazo[2,1-b][1,3]thiazole-5-sulfonyl)tryptamine as a potent, selective, and orally active 5-HT(6) receptor agonist” (J Med Chem, 2007).
# Active and inactive are the calls of the source. The rule behind the calls is not given here.
# How the values were obtained:
# [1] = AUC in dog at 5 mg/kg, po; assay type: ADME, organism-based, Canis lupus familiaris; parameters: dose 5 mg/kg, route oral; conditions: plasma
# [2] = Half life in rat at 10 mg/kg, po; assay type: ADME, organism-based; parameters: dose 10 mg/kg, route oral; conditions: in vivo
# [3] = Drug level in Sprague-Dawley rat plasma at 100 mg/kg, po after 4 hrs; assay type: ADME, organism-based; parameters: dose 100 mg/kg, route oral
# How it was run: (§1)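 Rats given a single 3 mg/kg ip or 100 mg/kg oral dose; plasma and brain concentrations measured over time to assess brain/plasma ratio.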
# [4] = Drug level in Sprague-Dawley rat plasma at 3 mg/kg, ip after 2 hrs; assay type: ADME, organism-based; parameters: dose 3 mg/kg, route intraperitoneal; how it was run: as §1
# Rattus norvegicus [5] = organism: Rattus norvegicus; test: Effect on water intake in non-SIP rat model; assay type: functional, organism-based
# [6] = Clearance in rat at 1 mg/kg, iv; assay type: ADME, organism-based; parameters: dose 1 mg/kg, route intravenous; conditions: in vivo
# [7] = Cmax in rat at 10 mg/kg, po; assay type: ADME, organism-based; parameters: dose 10 mg/kg, route oral; conditions: in vivo
# [8] = Drug level in Sprague-Dawley rat plasma at 100 mg/kg, po after 0.25 hr; assay type: ADME, organism-based; parameters: dose 100 mg/kg, route oral; how it was run: as §1
# [9] = Half life in rat at 1 mg/kg, iv; assay type: ADME, organism-based; parameters: dose 1 mg/kg, route intravenous; conditions: in vivo
# [10] = Ratio of drug level in brain to plasma in Sprague-Dawley rat at 3 mg/kg, ip after 4 hrs; assay type: ADME, organism-based; parameters: dose 3 mg/kg, route intraperitoneal; conditions: read-out: BPR
# How it was run: (§2)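 Rats given a single dose, 3 mg/kg ip or 100 mg/kg oral; drug concentrations measured in plasma and brain at timed points after dosing; brain/plasma concentration ratio calculated.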
# [11] = Ratio of drug level in brain to plasma in Sprague-Dawley rat at 100 mg/kg, po after 1 hr; assay type: ADME, organism-based; parameters: dose 100 mg/kg, route oral; conditions: read-out: BPR; how it was run: as §2
# [12] = Ratio of drug level in brain to plasma in Sprague-Dawley rat at 100 mg/kg, po after 0.5 hr; assay type: ADME, organism-based; parameters: dose 100 mg/kg, route oral; conditions: read-out: BPR; how it was run: as §2
# [13] = Aqueous solubility at pH 8; assay type: physicochemical
# [14] = Drug level in Sprague-Dawley rat plasma at 3 mg/kg, ip after 0.5 hr; assay type: ADME, organism-based; parameters: dose 3 mg/kg, route intraperitoneal; how it was run: as §1
# Rattus norvegicus [15] = organism: Rattus norvegicus; test: Decrease in water intake in schedule-induced polydipsia rat model; assay type: functional, organism-based
# [16] = Drug level in Sprague-Dawley rat brain at 3 mg/kg, ip after 2 hrs; assay type: ADME, organism-based; parameters: dose 3 mg/kg, route intraperitoneal; conditions: read-out: Drug uptake; how it was run: as §1
# [17] = AUC in rat at 1 mg/kg, iv; assay type: ADME, organism-based; parameters: dose 1 mg/kg, route intravenous; conditions: plasma
# [18] = Drug level in Sprague-Dawley rat brain at 100 mg/kg, po after 4 hrs; assay type: ADME, organism-based; parameters: dose 100 mg/kg, route oral; conditions: read-out: Drug uptake; how it was run: as §1
# [19] = target: 5-hydroxytryptamine receptor 2A (Homo sapiens) (UniProt P28223); test: Displacement of [125I]DOI from human 5HT2A receptor expressed in CHO cells at 1 uM; assay type: cell-based
# [20] = target: 5-hydroxytryptamine receptor 1B (Homo sapiens) (UniProt P28222); test: Displacement of [3H]5-HT from human 5HT1B receptor expressed in CHO cells at 1 uM; assay type: cell-based
# [21] = Drug level in Sprague-Dawley rat brain at 3 mg/kg, ip after 4 hrs; assay type: ADME, organism-based; parameters: dose 3 mg/kg, route intraperitoneal; conditions: read-out: Drug uptake; how it was run: as §1
# [22] = target: 5-hydroxytryptamine receptor 2B (Homo sapiens, UniProt P41595); test: Inhibition of human 5HT2B receptor expressed in CHO cells; assay type: cell-based
# [23] = Half life in dog at 5 mg/kg, po; assay type: ADME, organism-based, Canis lupus familiaris; parameters: dose 5 mg/kg, route oral; conditions: in vivo
# [24] = target: T1, 5-hydroxytryptamine receptor 3A (Homo sapiens) (UniProt P46098); test: Inhibition of human 5HT3 receptor expressed in CHO cells at 100 nM; assay type: cell-based
# T1 sequence (whole entry): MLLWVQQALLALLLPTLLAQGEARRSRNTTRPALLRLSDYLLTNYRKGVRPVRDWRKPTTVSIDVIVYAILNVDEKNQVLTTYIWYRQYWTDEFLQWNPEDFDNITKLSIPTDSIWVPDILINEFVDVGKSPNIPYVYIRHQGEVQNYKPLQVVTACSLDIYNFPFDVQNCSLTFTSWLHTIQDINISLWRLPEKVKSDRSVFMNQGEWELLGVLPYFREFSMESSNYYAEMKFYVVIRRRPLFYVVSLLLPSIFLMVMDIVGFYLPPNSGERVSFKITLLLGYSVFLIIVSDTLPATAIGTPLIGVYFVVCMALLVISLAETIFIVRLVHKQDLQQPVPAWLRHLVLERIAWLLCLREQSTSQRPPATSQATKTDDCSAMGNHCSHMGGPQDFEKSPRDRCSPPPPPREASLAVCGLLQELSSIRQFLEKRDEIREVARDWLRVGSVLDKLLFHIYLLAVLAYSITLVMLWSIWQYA
# [25] = Ratio of drug level in brain to plasma in Sprague-Dawley rat at 3 mg/kg, ip after 1 hr; assay type: ADME, organism-based; parameters: dose 3 mg/kg, route intraperitoneal; conditions: read-out: BPR; how it was run: as §2
# [26] = Drug level in Sprague-Dawley rat brain at 100 mg/kg, po after 2 hrs; assay type: ADME, organism-based; parameters: dose 100 mg/kg, route oral; conditions: read-out: Drug uptake; how it was run: as §1
# [27] = target: 5-hydroxytryptamine receptor 1D (Homo sapiens) (UniProt P28221); test: Displacement of [3H]5HT from human 5HT1D receptor expressed in CHO cells at 1 uM; assay type: cell-based
# [28] = Ratio of drug level in brain to plasma in Sprague-Dawley rat at 100 mg/kg, po after 4 hrs; assay type: ADME, organism-based; parameters: dose 100 mg/kg, route oral; conditions: read-out: BPR; how it was run: as §2
# [29] = Drug level in Sprague-Dawley rat plasma at 100 mg/kg, po after 0.5 hr; assay type: ADME, organism-based; parameters: dose 100 mg/kg, route oral; how it was run: as §1
# [30] = Metabolic stability in rat liver microsomes; assay type: ADME, Microsome
# [31] = Drug level in Sprague-Dawley rat brain at 3 mg/kg, ip after 1 hr; assay type: ADME, organism-based; parameters: dose 3 mg/kg, route intraperitoneal; conditions: read-out: Drug uptake; how it was run: as §1
# [32] = Metabolic stability in human liver microsomes; assay type: ADME, Microsome
# [33] = Metabolic stability in monkey liver microsomes; assay type: ADME, Macaca mulatta, Microsome; conditions: rhesus monkey
# [34] = Drug level in Sprague-Dawley rat plasma at 3 mg/kg, ip after 0.25 hr; assay type: ADME, organism-based; parameters: dose 3 mg/kg, route intraperitoneal; how it was run: as §1
# [35] = Ratio of drug level in brain to plasma in Sprague-Dawley rat at 100 mg/kg, po after 0.25 hr; assay type: ADME, organism-based; parameters: dose 100 mg/kg, route oral; conditions: read-out: BPR; how it was run: as §2
# [36] = target: 5-hydroxytryptamine receptor 7 (Homo sapiens, UniProt P34969); test: Displacement of [3H]LSD from human 5HT7 receptor expressed in CHO cells; assay type: cell-based
# How it was run: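 Human 5-HT₇ clone stably expressed in CHO cells; binding measured by [³H]LSD displacement; Ki determined in triplicate.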
# [37] = Permeability in parallel artificial membrane; assay type: ADME; conditions: PAMPA; read-out: permeability
# How it was run: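 Parallel artificial membrane permeability assay (PAMPA); permeability reported in cm/s; triplicate determinations, standard error <20%.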
# [38] = Oral bioavailability in rat at 10 mg/kg; assay type: ADME, organism-based; conditions: in vivo
# [39] = Tmax in rat at 10 mg/kg, po; assay type: ADME, organism-based; parameters: dose 10 mg/kg, route oral; conditions: in vivo
# [40] = Drug level in Sprague-Dawley rat plasma at 100 mg/kg, po after 2 hrs; assay type: ADME, organism-based; parameters: dose 100 mg/kg, route oral; how it was run: as §1
# [41] = AUC in dog at 1 mg/kg, iv; assay type: ADME, organism-based, Canis lupus familiaris; parameters: dose 1 mg/kg, route intravenous; conditions: plasma
# [42] = Tmax in dog at 5 mg/kg, po; assay type: ADME, organism-based, Canis lupus familiaris; parameters: dose 5 mg/kg, route oral; conditions: in vivo
# [43] = AUC in rat at 10 mg/kg, po; assay type: ADME, organism-based; parameters: dose 10 mg/kg, route oral; conditions: plasma
# [44] = Drug level in Sprague-Dawley rat brain at 3 mg/kg, ip after 0.25 hr; assay type: ADME, organism-based; parameters: dose 3 mg/kg, route intraperitoneal; conditions: read-out: Drug uptake; how it was run: as §1
# [45] = Volume of distribution in rat at 1 mg/kg, iv; assay type: ADME, organism-based; parameters: dose 1 mg/kg, route intravenous; conditions: in vivo, read-out: Vdss
# [46] = Half life in dog at 1 mg/kg, iv; assay type: ADME, organism-based, Canis lupus familiaris; parameters: dose 1 mg/kg, route intravenous; conditions: in vivo
# [47] = target: Beta-2 adrenergic receptor (Homo sapiens) (UniProt P07550); test: Displacement of radio ligand from beta-2 adrenergic receptor at 10 nM
# [48] = Ratio of drug level in brain to plasma in Sprague-Dawley rat at 3 mg/kg, ip after 2 hrs; assay type: ADME, organism-based; parameters: dose 3 mg/kg, route intraperitoneal; conditions: read-out: BPR; how it was run: as §2
# [49] = Clearance in dog at 1 mg/kg, iv; assay type: ADME, organism-based, Canis lupus familiaris; parameters: dose 1 mg/kg, route intravenous; conditions: in vivo
# Chain of 5-hydroxytryptamine receptor 7 (P34969 whole entry): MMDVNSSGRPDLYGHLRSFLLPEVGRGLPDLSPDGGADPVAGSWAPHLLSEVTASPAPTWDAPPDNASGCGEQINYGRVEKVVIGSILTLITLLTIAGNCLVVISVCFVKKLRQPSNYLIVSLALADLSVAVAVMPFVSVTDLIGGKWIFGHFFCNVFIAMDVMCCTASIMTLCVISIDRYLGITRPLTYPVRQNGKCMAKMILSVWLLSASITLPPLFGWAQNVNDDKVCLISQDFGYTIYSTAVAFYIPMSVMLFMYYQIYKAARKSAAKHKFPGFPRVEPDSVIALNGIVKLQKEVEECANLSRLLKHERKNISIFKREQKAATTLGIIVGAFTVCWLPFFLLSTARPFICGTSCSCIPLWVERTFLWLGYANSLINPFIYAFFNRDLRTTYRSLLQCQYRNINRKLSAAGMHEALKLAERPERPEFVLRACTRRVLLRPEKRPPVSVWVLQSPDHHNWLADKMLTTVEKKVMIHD
# Chain of 5-hydroxytryptamine receptor 1B (Homo sapiens) (P28222 whole entry): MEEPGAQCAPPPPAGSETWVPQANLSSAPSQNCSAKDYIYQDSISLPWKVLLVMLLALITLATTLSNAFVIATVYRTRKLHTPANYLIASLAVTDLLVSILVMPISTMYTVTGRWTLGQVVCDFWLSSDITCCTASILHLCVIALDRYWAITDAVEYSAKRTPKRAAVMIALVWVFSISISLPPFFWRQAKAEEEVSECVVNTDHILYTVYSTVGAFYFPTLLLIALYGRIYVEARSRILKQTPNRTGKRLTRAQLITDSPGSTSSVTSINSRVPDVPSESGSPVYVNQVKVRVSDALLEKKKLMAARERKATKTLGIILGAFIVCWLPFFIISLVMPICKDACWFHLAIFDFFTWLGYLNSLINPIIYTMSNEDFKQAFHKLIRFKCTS
# Chain of 5-hydroxytryptamine receptor 1D (Homo sapiens) (P28221 whole entry): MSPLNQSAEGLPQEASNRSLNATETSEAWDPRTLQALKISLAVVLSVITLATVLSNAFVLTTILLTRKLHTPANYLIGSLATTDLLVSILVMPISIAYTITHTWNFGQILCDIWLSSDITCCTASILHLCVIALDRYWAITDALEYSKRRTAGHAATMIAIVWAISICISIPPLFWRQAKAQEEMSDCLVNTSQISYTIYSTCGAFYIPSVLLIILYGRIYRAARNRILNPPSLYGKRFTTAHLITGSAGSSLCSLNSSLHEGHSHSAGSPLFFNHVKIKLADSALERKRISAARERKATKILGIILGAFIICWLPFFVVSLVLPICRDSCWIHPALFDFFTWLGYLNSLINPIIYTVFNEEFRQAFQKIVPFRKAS
# Chain of 5-hydroxytryptamine receptor 2B (P41595 whole entry): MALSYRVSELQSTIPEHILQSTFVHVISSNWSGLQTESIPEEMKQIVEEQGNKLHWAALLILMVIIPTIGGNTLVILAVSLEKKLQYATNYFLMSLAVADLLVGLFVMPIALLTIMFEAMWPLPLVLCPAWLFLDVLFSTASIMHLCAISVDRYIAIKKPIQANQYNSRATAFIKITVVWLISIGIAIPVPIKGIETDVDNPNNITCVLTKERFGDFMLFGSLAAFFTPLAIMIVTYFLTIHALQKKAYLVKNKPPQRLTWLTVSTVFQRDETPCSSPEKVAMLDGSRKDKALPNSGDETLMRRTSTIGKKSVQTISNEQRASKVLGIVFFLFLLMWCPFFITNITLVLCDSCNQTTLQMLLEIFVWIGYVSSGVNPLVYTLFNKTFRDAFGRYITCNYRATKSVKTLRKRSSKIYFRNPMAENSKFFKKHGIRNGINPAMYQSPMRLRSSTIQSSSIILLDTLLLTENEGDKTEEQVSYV
# Chain of Beta-2 adrenergic receptor (Homo sapiens) (P07550 whole entry, looked up): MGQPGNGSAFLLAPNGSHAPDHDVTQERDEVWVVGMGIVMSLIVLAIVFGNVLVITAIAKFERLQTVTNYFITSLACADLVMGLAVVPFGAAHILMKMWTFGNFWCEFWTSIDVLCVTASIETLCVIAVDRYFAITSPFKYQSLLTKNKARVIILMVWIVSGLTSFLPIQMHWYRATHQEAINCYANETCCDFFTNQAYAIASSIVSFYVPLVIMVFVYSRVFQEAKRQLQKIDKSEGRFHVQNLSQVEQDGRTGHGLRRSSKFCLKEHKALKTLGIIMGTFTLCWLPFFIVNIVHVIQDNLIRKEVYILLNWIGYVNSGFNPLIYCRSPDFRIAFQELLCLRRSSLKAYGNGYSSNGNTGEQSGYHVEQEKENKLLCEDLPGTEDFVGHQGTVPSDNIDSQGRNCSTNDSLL
# Chain of 5-hydroxytryptamine receptor 2A (Homo sapiens) (P28223 whole entry): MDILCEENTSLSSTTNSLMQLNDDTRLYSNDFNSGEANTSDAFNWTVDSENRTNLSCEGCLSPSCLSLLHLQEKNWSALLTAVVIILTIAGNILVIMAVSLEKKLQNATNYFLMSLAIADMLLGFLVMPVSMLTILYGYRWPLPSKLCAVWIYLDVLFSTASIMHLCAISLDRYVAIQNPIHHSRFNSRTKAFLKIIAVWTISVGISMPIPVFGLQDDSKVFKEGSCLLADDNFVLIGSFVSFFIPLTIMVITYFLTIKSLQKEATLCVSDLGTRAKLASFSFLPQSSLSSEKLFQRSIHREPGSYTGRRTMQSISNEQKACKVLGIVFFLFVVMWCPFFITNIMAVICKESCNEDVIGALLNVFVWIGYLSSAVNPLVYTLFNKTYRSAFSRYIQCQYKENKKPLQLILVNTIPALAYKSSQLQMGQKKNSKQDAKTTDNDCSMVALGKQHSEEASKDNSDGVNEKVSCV
compound,measurement,setting,value
NCCc1cn(S(=O)(=O)c2c(Cl)nc3sccn23)c2ccccc12,AUC,[1],1430 ng·h/mL
same,half-life,[2],3.1 h
same,concentration at 4 h,[3],372 ng/mL
same,concentration at 2 h,[4],3.2 ng/mL
same,Activity,Rattus norvegicus [5],inactive
same,clearance,[6],123 mL/min/kg
same,Cmax,[7],49 ng/mL
same,concentration at 0.25 h,[8],120 ng/mL
same,half-life,[9],5.4 h
same,Kp at 4 h,[10],1.39
same,Kp at 1 h,[11],0.14
same,Kp at 0.5 h,[12],0.55
same,solubility,[13],240 µg/mL
same,concentration at 0.5 h,[14],66 ng/mL
same,Activity,Rattus norvegicus [15],Dose-dependent effect
same,concentration at 2 h,[16],1.1 ng/mL
same,AUC,[17],140 ng·h/mL
same,concentration at 4 h,[18],98 ng/mL
same,Activity,[19],25%
same,Activity,[20],36%
same,concentration at 4 h,[21],6 ng/mL
same,Ki,[22],458 nM
same,half-life,[23],6.6 h
same,inhibition,[24],< 50%
same,Kp at 1 h,[25],0.68
same,concentration at 2 h,[26],59.6 ng/mL
same,Activity,[27],21%
same,Kp at 4 h,[28],0.26
same,concentration at 0.5 h,[29],356 ng/mL
same,half-life,[30],8 min
same,concentration at 1 h,[31],14.2 ng/mL
same,half-life,[32],> 1 h
same,half-life,[33],6.4 min
same,concentration at 0.25 h,[34],91.3 ng/mL
same,Kp at 0.25 h,[35],0.1
same,Ki,[36],679 nM
same,Papp,[37],13.6 ×10⁻⁶ cm/s
same,bioavailability,[38],23%
same,Tmax,[39],1.7 h
same,concentration at 2 h,[40],239 ng/mL
same,AUC,[41],520 ng·h/mL
same,Tmax,[42],2.3 h
same,AUC,[43],190 ng·h/mL
same,concentration at 0.25 h,[44],8.4 ng/mL
same,Vd,[45],24 L/kg
same,half-life,[46],2.9 h
same,Activity,[47],< 50%
same,Kp at 2 h,[48],0.33
same,clearance,[49],30 mL/min/kg
